Measurements as given in ChEMBL document CHEMBL4152223 (Eur J Med Chem, 2018).
≈ marks a conversion by molar mass, not a printed value. Calls of active or inactive are those of the source. No cut-off for these calls is given here.

Tests used:
Mycobacterium kansasii [1] = assay: Antimycobacterial activity against Mycobacterium kansasii 235/80 after 7 days; type: functional; details: 235/80, 168 h
Mycobacterium kansasii [2] = assay: Antimycobacterial activity against Mycobacterium kansasii 6509/96 after 21 days; type: functional; details: 6509/96, 504 h
[3] = Selectivity index, ratio of IC50 for human HepG2 cells to MIC for Mycobacterium tuberculosis H37Rv after 14 days; type: toxicity; details: read-out: Selectivity Index
Method in brief: (§1)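 SI is calculated as HepG2 IC50 divided by MIC. HepG2 cells (passage 2-4) were grown in EMEM with 10% FBS, L-glutamine and non-essential amino acids. Compounds in DMSO were tested in triplicate at eight concentrations, and viability was read by MTS tetrazolium reduction. IC50 is the concentration reducing viability to 50% of control. 10% DMSO served as the 0% viability control.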

HepG2 = assay: Cytotoxicity against human HepG2 cells assessed as reduction in cell viability by MTS assay; type: cell-based
Method in brief: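 HepG2 human hepatocellular carcinoma cells (passage 2-4) were cultured in Eagle's MEM with 10% FBS, 1% L-glutamine and non-essential amino acids. Compounds were dissolved in DMSO and tested in triplicate at eight concentrations. Viability was read by colorimetric MTS tetrazolium reduction. Controls were 100% viability and 0% viability (10% DMSO). IC50 is the concentration reducing viability to 50% of control.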

[4] = system: Mycobacterium tuberculosis; assay: Antimycobacterial activity against Mycobacterium tuberculosis H37Rv after 21 days; type: functional; details: 504 h
Mycobacterium avium [5] = assay: Antimycobacterial activity against INH/RIF/OFX resistant Mycobacterium avium 330/88 after 14 days; type: functional; details: 330/88, 336 h
[6] = Selectivity index, ratio of IC50 for human HepG2 cells to MIC for Mycobacterium kansasii 6509/96; type: toxicity; details: read-out: Selectivity Index; method in brief: as §1
Mycobacterium kansasii [7] = assay: Antimycobacterial activity against Mycobacterium kansasii 235/80 after 21 days; type: functional; details: 235/80, 504 h
[8] = system: Mycobacterium tuberculosis; assay: Antimycobacterial activity against Mycobacterium tuberculosis H37Rv after 14 days; type: functional; details: 336 h
Mycobacterium kansasii [9] = assay: Antimycobacterial activity against Mycobacterium kansasii 6509/96 after 7 days; type: functional; details: 6509/96, 168 h
Mycobacterium avium [10] = assay: Antimycobacterial activity against INH/RIF/OFX resistant Mycobacterium avium 330/88 after 21 days; type: functional; details: 330/88, 504 h
Mycobacterium kansasii [11] = assay: Antimycobacterial activity against Mycobacterium kansasii 235/80 after 14 days; type: functional; details: 235/80, 336 h
Mycobacterium kansasii [12] = assay: Antimycobacterial activity against Mycobacterium kansasii 6509/96 after 14 days; type: functional; details: 6509/96, 336 h
[13] = Selectivity index, ratio of IC50 for human HepG2 cells to MIC for Mycobacterium kansasii 235/80; type: toxicity; details: read-out: Selectivity Index; method in brief: as §1
[14] = target: T1, Enoyl-[acyl-carrier-protein] reductase [NADH] (Mycobacterium tuberculosis) (UniProt P9WGR1); assay: Inhibition of Mycobacterium tuberculosis H37Rv InhA assessed as reduction of trehalose dimycolate synthesis at 36.5 uM preincubated for 1 hr followed by [14C]glucose addition and measured after 24 hrs by TLC analysis
T1 sequence (whole entry): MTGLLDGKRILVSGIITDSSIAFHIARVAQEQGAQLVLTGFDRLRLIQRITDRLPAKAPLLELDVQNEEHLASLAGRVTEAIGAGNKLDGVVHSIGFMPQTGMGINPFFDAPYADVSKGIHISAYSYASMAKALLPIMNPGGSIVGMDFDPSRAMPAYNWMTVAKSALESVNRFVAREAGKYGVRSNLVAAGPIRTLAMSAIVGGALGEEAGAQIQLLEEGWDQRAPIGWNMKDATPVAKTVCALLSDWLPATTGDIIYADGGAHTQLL

[15] = target: T1, Enoyl-[acyl-carrier-protein] reductase [NADH] (Mycobacterium tuberculosis); assay: Inhibition of Mycobacterium tuberculosis H37Rv InhA assessed as reduction of trehalose monomycolate synthesis at 36.5 uM preincubated for 1 hr followed by [14C]glucose addition and measured after 24 hrs by TLC analysis

| SMILES | MIC (Mycobacterium kansasii [1]) | MIC (Mycobacterium kansasii [2]) | selectivity ratio at 336 h [3] | IC50 (HepG2) | MIC [4] | MIC (Mycobacterium avium [5]) | selectivity ratio [6] | MIC (Mycobacterium kansasii [7]) | MIC [8] | MIC (Mycobacterium kansasii [9]) | MIC (Mycobacterium avium [10]) | MIC (Mycobacterium kansasii [11]) | MIC (Mycobacterium kansasii [12]) | selectivity ratio [13] | inhibition [14] | inhibition [15] |
| --- | --- | --- | --- | --- | --- | --- | --- | --- | --- | --- | --- | --- | --- | --- | --- | --- |
| CCNC(=O)NNC(=O)c1ccncc1 | 32 µM (≈ 6.66 µg/mL) | 62.5 µM (≈ 13 µg/mL) | > 2000 | > 4000 µM | 2 µM (≈ 0.416 µg/mL) | 1000 µM (≈ 208 µg/mL) | > 64 | 62.5 µM (≈ 13 µg/mL) | 1 µM (≈ 0.208 µg/mL) | 32 µM (≈ 6.66 µg/mL) | > 1000 µM | 62.5 µM (≈ 13 µg/mL) | 62.5 µM (≈ 13 µg/mL) | > 64 |  |  |
| CCCNC(=O)NNC(=O)c1ccncc1 | 4 µM (≈ 0.889 µg/mL) | 8 µM (≈ 1.78 µg/mL) | > 5000 | > 5000 µM | 1 µM (≈ 0.222 µg/mL) | 250 µM (≈ 55.6 µg/mL) | > 312 | 16 µM (≈ 3.56 µg/mL) | 1 µM (≈ 0.222 µg/mL) | 4 µM (≈ 0.889 µg/mL) | 500 µM (≈ 111 µg/mL) | 8 µM (≈ 1.78 µg/mL) | 8 µM (≈ 1.78 µg/mL) | > 312 |  |  |
| CCCCCCCCCCCNc1nnc(-c2ccncc2)o1 | 8 µM (≈ 2.53 µg/mL) | 250 µM (≈ 79.1 µg/mL) | 5.4 | 172 µM | 32 µM (≈ 10.1 µg/mL) | 500 µM (≈ 158 µg/mL) |  | 32 µM (≈ 10.1 µg/mL) | 32 µM (≈ 10.1 µg/mL) | 125 µM (≈ 39.6 µg/mL) | 500 µM (≈ 158 µg/mL) | 16 µM (≈ 5.06 µg/mL) | 125 µM (≈ 39.6 µg/mL) |  |  |  |
| CCCCCCNC(=O)NNC(=O)c1ccncc1 | 250 µM (≈ 66.1 µg/mL) | 500 µM (≈ 132 µg/mL) | > 31.3 | > 1000 µM | 32 µM (≈ 8.46 µg/mL) | 500 µM (≈ 132 µg/mL) |  | 250 µM (≈ 66.1 µg/mL) | 32 µM (≈ 8.46 µg/mL) | 250 µM (≈ 66.1 µg/mL) | 500 µM (≈ 132 µg/mL) | 250 µM (≈ 66.1 µg/mL) | 500 µM (≈ 132 µg/mL) |  |  |  |
| NNC(=O)c1ccncc1 [ISONIAZID] | > 250 µM | 8 µM (≈ 1.1 µg/mL) | > 5000 | > 5000 µM | 1 µM (≈ 0.137 µg/mL) | > 250 µM | > 625 | > 250 µM | 0.5 µM (≈ 0.0686 µg/mL) | 8 µM (≈ 1.1 µg/mL) | > 250 µM | > 250 µM | 8 µM (≈ 1.1 µg/mL) | > 625 | Active | Active |
| CCCCNC(=O)NNC(=O)c1ccncc1 | 500 µM (≈ 118 µg/mL) | 500 µM (≈ 118 µg/mL) | > 375 | > 3000 µM | 8 µM (≈ 1.89 µg/mL) | > 1000 µM |  | 1000 µM (≈ 236 µg/mL) | 8 µM (≈ 1.89 µg/mL) | 250 µM (≈ 59.1 µg/mL) | > 1000 µM | 1000 µM (≈ 236 µg/mL) | 250 µM (≈ 59.1 µg/mL) |  |  |  |
| CCCCCCCCNC(=O)NNC(=O)c1ccncc1 | 32 µM (≈ 9.36 µg/mL) | 250 µM (≈ 73.1 µg/mL) |  | > 500 µM | 125 µM (≈ 36.5 µg/mL) | 250 µM (≈ 73.1 µg/mL) |  | 125 µM (≈ 36.5 µg/mL) | 62.5 µM (≈ 18.3 µg/mL) | 62.5 µM (≈ 18.3 µg/mL) | 250 µM (≈ 73.1 µg/mL) | 62.5 µM (≈ 18.3 µg/mL) | 125 µM (≈ 36.5 µg/mL) |  |  |  |
| CCCCCNC(=O)NNC(=O)c1ccncc1 | 62.5 µM (≈ 15.6 µg/mL) | 125 µM (≈ 31.3 µg/mL) | > 500 | > 4000 µM | 8 µM (≈ 2 µg/mL) | > 1000 µM | > 32 | 125 µM (≈ 31.3 µg/mL) | 8 µM (≈ 2 µg/mL) | 125 µM (≈ 31.3 µg/mL) | > 1000 µM | 125 µM (≈ 31.3 µg/mL) | 125 µM (≈ 31.3 µg/mL) | > 32 |  |  |
| CCCCCCCCCCCCCNC(=O)NNC(=O)c1ccncc1 | 16 µM (≈ 5.8 µg/mL) | 62.5 µM (≈ 22.7 µg/mL) |  | > 100 µM | 62.5 µM (≈ 22.7 µg/mL) | 125 µM (≈ 45.3 µg/mL) |  | 62.5 µM (≈ 22.7 µg/mL) | 32 µM (≈ 11.6 µg/mL) | 32 µM (≈ 11.6 µg/mL) | 125 µM (≈ 45.3 µg/mL) | 32 µM (≈ 11.6 µg/mL) | 62.5 µM (≈ 22.7 µg/mL) |  |  |  |
| CCCCCCCNC(=O)NNC(=O)c1ccncc1 | 62.5 µM (≈ 17.4 µg/mL) | 250 µM (≈ 69.6 µg/mL) |  | > 500 µM | 62.5 µM (≈ 17.4 µg/mL) | 250 µM (≈ 69.6 µg/mL) |  | 125 µM (≈ 34.8 µg/mL) | 32 µM (≈ 8.91 µg/mL) | 125 µM (≈ 34.8 µg/mL) | 250 µM (≈ 69.6 µg/mL) | 125 µM (≈ 34.8 µg/mL) | 250 µM (≈ 69.6 µg/mL) |  |  |  |
| CCCCCCCCCCCCCCCCCCNC(=O)NNC(=O)c1ccncc1 | 250 µM (≈ 108 µg/mL) | 250 µM (≈ 108 µg/mL) |  | > 50 µM | 250 µM (≈ 108 µg/mL) | 250 µM (≈ 108 µg/mL) |  | 250 µM (≈ 108 µg/mL) | 250 µM (≈ 108 µg/mL) | 250 µM (≈ 108 µg/mL) | 250 µM (≈ 108 µg/mL) | 250 µM (≈ 108 µg/mL) | 250 µM (≈ 108 µg/mL) |  |  |  |
| CCCCCCCCCCCNC(=O)NNC(=O)c1ccncc1 | 16 µM (≈ 5.35 µg/mL) | 125 µM (≈ 41.8 µg/mL) |  | > 50 µM | 62.5 µM (≈ 20.9 µg/mL) | 125 µM (≈ 41.8 µg/mL) |  | 62.5 µM (≈ 20.9 µg/mL) | 32 µM (≈ 10.7 µg/mL) | 62.5 µM (≈ 20.9 µg/mL) | 125 µM (≈ 41.8 µg/mL) | 32 µM (≈ 10.7 µg/mL) | 125 µM (≈ 41.8 µg/mL) |  |  |  |
